hERG protect = hERG (human) protection from proarrhythmic block. AID 1511. activation (rescue from dofetilide block), less the hit threshold, % at 10 µM. 310,000 compounds, 0.51% hits. Q12809. CHO-hERG, FluxOR thallium flux, dofetilide IC70 present;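 active = activation above the mean of controls blocked by dofetilide plus 5 SD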;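 also: thallium influx through hERG after potassium depolarization seen as dye fluorescence rise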
Kir21 block = inhibitors of mouse Kir2.1 inward-rectifier potassium channel; HEK293-Kir2.1, FluxOR thallium flux fluorescence; active compounds read low; B-score at 10 µM; 310,000 compounds, 0.85% hits; AID 1672;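 active = fluorescence ratio B-score at or below minus 3 SD of library scores, with starting-brightness B-score within 2 SD, cut at about -4.2 in these data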;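 also: channel flux triggered by added potassium and thallium sulfate stimulus; B-score of peak minus minimum fluorescence over baseline after thallium stimulus; more negative B-score means stronger Kir2.1 block with less thallium influx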
KCNQ1 act = potentiators or activators of human KCNQ1 potassium channel; P51787; CHO-K1 KCNQ1, thallium flux FluxOR fluorescence; active compounds read high; B-score at 10 µM; 310,000 compounds, 0.35% hits; AID 2648;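 active = fluorescence ratio B-score, a plate-corrected score, at least three library SD, with initial intensity B-score within 5 SD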
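System: Stable KCNQ1 CHO-K1 line | Incubation: 90 min dye loading and 20 min compound exposure, both at room temperature | Measure: Ratio B score | Medium: Assay buffer for compound exposure, DMSO matched across wells | Compound dosing: Single-concentration screen | Probe or stimulus: K+/Tl+ depolarizing stimulus | Measured by: Kinetic FluxOR fluorescence, 10 s baseline plus 110 s post-stimulus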
KCNK3 block = human KCNK3 channel inhibition, primary screen | O14649 | CHO-KCNK3 thallium flux, FluxOR fluorescence; active compounds read low | B-score at 10 µM | 340,000 compounds, 0.84% hits | AID 602410;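 active = B-score under library mean minus 4 SD, starting fluorescence ratio at most library mean plus 5 SD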;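 also: more negative B-score means stronger inhibition of thallium flux through KCNK3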
Target sequence (O14649 whole entry, looked up): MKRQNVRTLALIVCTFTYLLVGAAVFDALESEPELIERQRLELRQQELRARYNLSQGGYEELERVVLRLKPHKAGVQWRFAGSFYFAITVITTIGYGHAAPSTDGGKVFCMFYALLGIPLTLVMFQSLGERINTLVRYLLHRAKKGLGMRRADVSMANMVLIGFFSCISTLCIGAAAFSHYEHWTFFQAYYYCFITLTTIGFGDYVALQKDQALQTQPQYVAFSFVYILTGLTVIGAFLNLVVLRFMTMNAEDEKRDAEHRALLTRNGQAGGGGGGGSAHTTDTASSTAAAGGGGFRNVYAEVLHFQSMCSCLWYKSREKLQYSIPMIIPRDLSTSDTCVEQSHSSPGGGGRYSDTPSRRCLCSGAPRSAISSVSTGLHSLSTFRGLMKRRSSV
KCNK9 inh = human KCNK9 channel inhibition; Q9NPC2; HEK293 KCNK9, FluxOR thallium flux fluorescence; active compounds read low; B-score at 10 µM; 310,000 compounds, 1.2% hits; AID 488922;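 active = ratio B-score over 3 SD below the library mean, with starting fluorescence within 5 SD of its mean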;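 also: negative B-score means less thallium flux so channel inhibition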
KCNQ1 block = blocks the human KCNQ1 potassium channel | P51787 | B-score at 10 µM | CHO-K1 KCNQ1, FluxOR thallium flux fluorescence; active compounds read high | 310,000 compounds, 1.3% hits;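 active = compounds whose thallium flux B-score, printed positive for inhibition, exceeds three library SD while starting fluorescence stays within three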;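 also: channel opened by potassium depolarization with thallium stimulus after 20 min compound exposure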
KCNK3 confirm = confirmation of human KCNK3 two-pore domain potassium channel inhibitors. shares compounds with KCNK3 block. CHO-KCNK3 thallium flux, FluxOR fluorescence; 0% buffer, 100% carvedilol maximal block. ratio percent of control, % at 10 µM. 2,400 compounds, 99% hits;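 active = ratio percent of control, averaged over triplicates, above buffer control mean plus 5 SD, cut at about 64% in these data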;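 also: ratio is the fluorescence rise from min to max over baseline after thallium stimulus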
KCNK3 uninduced = KCNK3 inhibitor counter-screen hit in non-induced cells. AID 651747. thallium flux ratio (lower = more inhibition) at 10 µM. shares compounds with KCNK3 block. non-induced KCNK3 parental cells, FluxOR thallium flux; active compounds read low. 2,400 compounds, 40% hits;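 active = thallium flux ratio, averaged over three wells, more than 5 SD below the buffer control mean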;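 also: host cells are CHO cells without KCNK3 induction; ratio is peak minus trough fluorescence over baseline then normalized to buffer controls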
* hit, by the source's call; i = inactive; . = not tested or not shown. Most compounds without a hit are left out; they make up all but 3.7% or so of the library.

SMILES | hERG protect | Kir21 block | KCNQ1 act | KCNK3 block | KCNK9 inh | KCNQ1 block | KCNK3 confirm | KCNK3 uninduced
CC1=C(C(=O)Nc2cccc(C(=O)NC3CCCC(C)C3C)c2)SCCO1 (stereo unspecified) | -11.3 | 0.68 | i | -9.32* | i | i | 97.0* | i
CCN(C(=O)CSc1nc2ccccc2c(=O)n1Cc1ccc(C)cc1)C1CCS(=O)(=O)C1 (stereo unspecified) | -12.2 | -0.61 | i | -9.51* | i | i | 97.0* | i
CSC1=C(C#N)C(CC(C)C)C2=C(CCCC2=O)N1 (stereo unspecified) | -3.7 | 0.18 | i | i | i | i | . | .
O=C(c1ccccc1OCc1ccc(Cl)cc1)N1CCN(c2ccccn2)CC1 | -17.7 | -1.75 | i | -9* | i | i | 119.0* | i
COc1cccc(NC(=O)CN(C)C(=O)C(CCSC)NC(=O)c2ccco2)c1 (stereo unspecified) | . | . | . | i | . | . | . | .
Cc1nc(N2CCCCC2)c2c(C)c(C(=O)Nc3cccc(C(F)(F)F)c3)sc2n1 | -5.1 | -2.08 | i | -10.7* | i | 13* | 124.0* | 0.115*
COc1ccc(-n2c(=S)[nH]c3ccccc32)cc1 | -12.1 | 0.01 | i | i | i | i | . | .
FC(F)(F)C1=Nc2cccc3cccc(c23)N1 | . | . | . | -13.3* | . | . | 127.3* | 0.106*
CCN(C(=O)CSc1nc2ccccc2c(=O)n1-c1cccc(C)c1)C1CCS(=O)(=O)C1 (stereo unspecified) | -14.9 | 1.2 | i | -11* | i | i | 100.0* | i
O=[N+]([O-])c1cccnc1N1CCCCC1 | -9.0 | 0.9 | i | i | i | i | . | .
CCOC(=O)C1CCN(c2nc3c(C)cccn3c(=O)c2/C=C(\C#N)S(=O)(=O)c2ccccc2)CC1 | -12.6 | -0.99 | i | -9.32* | i | i | 95.0* | i
O=C(NCc1ccncc1)c1ccccc1Nc1ccc(SC(F)F)cc1 | -1.9 | -0.53 | i | i | i | i | . | .
CCSc1cc(N2CCCC2)nc(-c2ccc(C)cc2)n1 | 1.2 | 1.6 | i | i | i | i | . | .
COc1cc(OC)c(N(C)S(=O)(=O)c2cccc(C(=O)OCC(=O)N(C)C3CCCCC3)c2)cc1Cl | . | . | . | i | . | . | . | .
COc1ccc(OC)c(-c2csc(NC(=O)C3=COCCO3)n2)c1 | -15.2 | 3.09 | i | -9.09* | i | i | 91.0* | i
CCOC(=O)c1sc(NC(=O)C2CC(=O)N(c3ccc(OC)cc3)C2)nc1C (stereo unspecified) | -8.6 | -0.36 | i | i | i | i | . | .
Cc1nn2c(NC(C)C)c3c(nc2c1-c1ccccc1)CCC3 | -12.2 | 0.56 | i | -8.95* | i | i | 94.0* | i
CC1=C(C(=O)Nc2cccc(C(=O)NC(C)c3ccccc3)c2)SCCO1 (stereo unspecified) | -12.6 | -1.55 | i | -8.89* | i | i | 76.0* | i
COc1cc([N+](=O)[O-])ccc1NC(=O)CN1CCOCC1 | -12.0 | -0.05 | i | i | i | i | . | .
Fc1ccccc1/C=C1\CCCC2=C1NC(=S)NC2c1ccccc1F (stereo unspecified) | -5.6 | 0.39 | i | -9.04* | i | i | 101.3* | i
CCOc1ccc(CN(C)c2nc(-c3cccnc3)nc3ccccc23)cc1OC | -7.0 | -0.26 | i | -15.8* | i | i | 104.3* | i
CCOCC(=O)Nc1cc(C(=O)Nc2ccc(F)cc2)ccc1Cl | -3.6 | -1.01 | i | . | i | i | . | .
CC(C)COc1ccc(-c2nnc(-c3ccco3)o2)cc1 | -3.7 | 0.03 | i | i | i | i | . | .
CCOC(=O)N1CCN(c2nc3ccc(C(=O)c4ccccc4)cc3n3cnnc23)CC1 | -9.6 | 1.34 | i | -11* | i | i | 83.0* | i
CCOc1ccc(CC(=O)OCn2nnc3ccccc3c2=O)cc1 | -11.5 | 0.46 | i | i | i | i | . | .
SMILES | hERG protect | Kir21 block | KCNQ1 act | KCNK3 block | KCNK9 inh | KCNQ1 block | KCNK3 confirm | KCNK3 uninduced
Cc1ccc(NC(=O)CC2CCCC2)c(Br)c1 | -10.4 | 1.6 | i | i | i | i | . | .
Nc1cc(=O)[nH]c(SCC(=O)Nc2ccc(N3CCCCC3)cc2)n1 | . | . | . | i | . | . | . | .
Cc1ccc(C)c(OCc2n[nH]c(=S)o2)c1 | -11.4 | 0.11 | i | i | i | i | . | .
Cc1cccc2sc(N(CCCN(C)C)C(=O)c3sc4ccccc4c3Cl)nc12 | . | . | . | i | . | . | . | .
Cc1cnc(=O)[nH]c1SCc1ccc(C(F)(F)F)cc1 | -4.7 | -0.05 | i | i | i | i | . | .
O=C(O)c1ccccc1NC(=S)NC(=O)c1sc2ccccc2c1Cl | -3.7 | -0.98 | i | i | i | i | . | .
Cc1ccc(-c2csc(NC(=O)c3cccc(S(=O)(=O)N4CCN(C)CC4)c3)n2)cc1 | -4.4 | 0.25 | i | i | i | i | . | .
CCN1C=C(Cc2ccc(F)cc2)C2=C(C1)C(c1ccc(F)cc1)C(C#N)=C(N)O2 (stereo unspecified) | -12.0 | -1.57 | i | -9.72* | i | i | 110.3* | i
COc1ccccc1/C=N/NC(=O)c1cccc(NC(=O)c2ccccc2Cl)c1 | -16.6 | -2.33 | i | -9.53* | -7.11* | i | 100.3* | i
CC(=O)N1C[C@H]2CON(C)[C@H]2C[C@H]1c1cccc(-c2ccccc2C)c1 | . | . | . | i | . | . | . | .
CCOC(=O)c1ccccc1NC(=O)c1c(O)c2ccccc2n(CC)c1=O | -4.4 | 0.11 | i | -9.52* | i | i | 111.7* | i
Cc1cccc(-n2c(SCC(=O)N3CC(=O)Nc4ccccc43)nc3ccccc3c2=O)c1 | -15.3 | -0.02 | i | -10.4* | i | i | 100.0* | i
O=C(Nc1cccc(-c2cn3c(n2)SCC3)c1)c1ccc2c(c1)OCO2 | -24.2 | -0.01 | i | -10.6* | i | i | 104.0* | i
O=C(Cc1ccccc1F)Nc1nc(-c2ccc(F)cc2)cs1 | -4.5 | -0.69 | i | -11.1* | i | i | 126.0* | i

Assay outcomes from PubChem BioAssay.
